Laboratory results as given in ChEMBL document CHEMBL3351295, “Rational design, synthesis and evaluation of chromone-indole and chromone-pyrazole based conjugates: identification of a lead for anti-inflammatory drug” (Eur J Med Chem, 2014).
Active and inactive are the calls of the source. The calls are words filed in the database; no cut-off is given here.

How the values were obtained:
[1] = target: T1, Prostaglandin G/H synthase 1 (Ovis aries) (UniProt P05979); assay: Inhibition of ovine COX-1 assessed as decrease in prostaglandin production using arachidonic acid as substrate at 10 uM incubated with enzyme for 10 mins prior to substrate challenge by enzyme immunoassay
T1 sequence (whole entry): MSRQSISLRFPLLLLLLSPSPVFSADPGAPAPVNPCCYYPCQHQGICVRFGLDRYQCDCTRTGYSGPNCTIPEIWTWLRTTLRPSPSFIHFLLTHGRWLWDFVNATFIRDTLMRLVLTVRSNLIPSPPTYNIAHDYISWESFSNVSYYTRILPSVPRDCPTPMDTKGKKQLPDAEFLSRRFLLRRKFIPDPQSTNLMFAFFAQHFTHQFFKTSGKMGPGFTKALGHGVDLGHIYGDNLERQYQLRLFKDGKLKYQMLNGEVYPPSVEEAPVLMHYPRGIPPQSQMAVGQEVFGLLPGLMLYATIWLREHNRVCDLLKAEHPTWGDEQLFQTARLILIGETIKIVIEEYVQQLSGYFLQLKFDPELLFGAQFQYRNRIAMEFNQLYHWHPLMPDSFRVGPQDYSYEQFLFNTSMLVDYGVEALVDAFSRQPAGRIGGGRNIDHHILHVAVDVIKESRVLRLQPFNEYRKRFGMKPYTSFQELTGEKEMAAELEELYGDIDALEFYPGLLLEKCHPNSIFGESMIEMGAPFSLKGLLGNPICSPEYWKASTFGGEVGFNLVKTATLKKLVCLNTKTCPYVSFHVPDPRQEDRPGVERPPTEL
Method in brief: (§1)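 Ovine COX-1 EIA kit run in triplicate. Compounds were at 10^-5 to 10^-8 M. Enzyme and compound were incubated 10 min at 37 °C, then arachidonic acid was added for 2 min. The reaction was stopped with 1 M HCl and reduced with stannous chloride. Prostaglandins were quantified by AChE-tracer competitive EIA (18 h at room temperature, Ellman's reagent, read at 420 nm) against a 100% activity control.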

[2] = target: T1, Prostaglandin G/H synthase 1 (Ovis aries); assay: Inhibition of ovine COX-1 assessed as decrease in prostaglandin production using arachidonic acid as substrate at 0.1 uM incubated with enzyme for 10 mins prior to substrate challenge by enzyme immunoassay; method in brief: as §1
Solanum tuberosum [3] = assay: Inhibition of potato 5-LOX assessed as decrease in leukotriene production using arachidonic acid as substrate at 1 uM by enzyme immunoassay
[4] = target: T2, Prostaglandin G/H synthase 1 (Ovis aries, UniProt P05979); assay: Inhibition of ovine COX-1 assessed as decrease in prostaglandin production using arachidonic acid as substrate incubated with enzyme for 10 mins prior to substrate challenge by enzyme immunoassay; method in brief: as §1
T2 sequence (P05979 whole entry): T1 sequence (whole entry)

[5] = target: T1, Prostaglandin G/H synthase 1 (Ovis aries); assay: Inhibition of ovine COX-1 assessed as decrease in prostaglandin production using arachidonic acid as substrate at 1 uM incubated with enzyme for 10 mins prior to substrate challenge by enzyme immunoassay; method in brief: as §1
Solanum tuberosum [6] = assay: Inhibition of potato 5-LOX assessed as decrease in leukotriene production using arachidonic acid as substrate at 0.1 uM by enzyme immunoassay
Method in brief: (§2)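 Potato 5-LOX assay in buffer with DMSO solvent control. Compounds were tested at final well concentrations of 10^-5 to 10^-8 M in duplicate. Reaction was started with arachidonic acid and the plate shaken 5 min. Chromogen was added to stop the reaction, followed by 30 min incubation and reading at 500 nm. Activity was compared with 100% initial-activity wells.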

[7] = Inhibition of potato 5-LOX assessed as decrease in leukotriene production using arachidonic acid as substrate by enzyme immunoassay; design: species or system Solanum tuberosum; method in brief: as §2
Solanum tuberosum [8] = assay: Inhibition of potato 5-LOX assessed as decrease in leukotriene production using arachidonic acid as substrate at 10 nM by enzyme immunoassay
Mus musculus [9] = assay: Analgesic activity in Swiss albino mouse assessed as decrease in capsaicin-induced paw lickings at 5 mg/kg, ip administered 30 mins before capsaicin injection; format: functional; settings: route intraperitoneal
Method in brief: (§3)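 Capsaicin […] was injected into the plantar surface of the right hind paw. Swiss albino mice (25–35 g, either sex, groups of 6) were pretreated i.p. 30 min beforehand; saline 0.5 mL was the control. Time spent licking and twitching was recorded over 10 min. Results are mean ± SEM (n = 6), analysed by one-way ANOVA with Tukey's test.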

[10] = target: Prostaglandin G/H synthase 1 (Homo sapiens) (UniProt P23219)
Solanum tuberosum [11] = assay: Inhibition of potato 5-LOX assessed as decrease in leukotriene production using arachidonic acid as substrate at 10 uM by enzyme immunoassay; method in brief: as §2
Mus musculus [12] = assay: Analgesic activity in Swiss albino mouse assessed as decrease in capsaicin-induced paw lickings at 10 mg/kg, ip administered 30 mins before capsaicin injection; format: functional, organism-based; design: dose 10 mg/kg; method in brief: as §3
[13] = target: Prostaglandin G/H synthase 1 (Homo sapiens) (UniProt P23219); assay: Binding affinity to COX-1 (unknown origin) at 0.35 mM after 30 mins by [13C] NMR spectroscopy; settings: in the assay text read “[1H] NMR” for “[13C] NMR”
Method in brief: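 Compound was 0.35 mM in DMSO-d6, with 12 (0.08 mM) COX-1 or COX-2 added. Samples were incubated at 37 °C and 1H NMR spectra were recorded every 30 min. D2O exchange was used to assign NH signals.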

[14] = target: T3, Prostaglandin G/H synthase 2 (Homo sapiens) (UniProt P35354)
T3 sequence (whole entry): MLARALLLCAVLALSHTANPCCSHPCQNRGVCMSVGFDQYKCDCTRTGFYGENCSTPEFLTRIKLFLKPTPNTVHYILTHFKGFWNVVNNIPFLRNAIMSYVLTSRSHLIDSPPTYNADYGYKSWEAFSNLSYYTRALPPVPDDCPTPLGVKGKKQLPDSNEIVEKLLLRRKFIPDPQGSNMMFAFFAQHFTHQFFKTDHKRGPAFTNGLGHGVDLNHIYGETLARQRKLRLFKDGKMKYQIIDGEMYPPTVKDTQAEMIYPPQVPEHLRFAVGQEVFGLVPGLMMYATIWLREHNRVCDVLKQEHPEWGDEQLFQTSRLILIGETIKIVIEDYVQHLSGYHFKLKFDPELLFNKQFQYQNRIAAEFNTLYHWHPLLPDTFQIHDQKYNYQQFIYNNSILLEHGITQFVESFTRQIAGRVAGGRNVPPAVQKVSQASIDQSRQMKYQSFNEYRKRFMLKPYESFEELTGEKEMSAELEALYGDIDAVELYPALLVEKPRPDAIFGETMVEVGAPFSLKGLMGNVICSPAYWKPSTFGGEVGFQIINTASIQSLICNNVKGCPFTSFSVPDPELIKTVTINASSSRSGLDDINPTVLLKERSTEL

Mus musculus [15] = assay: Analgesic activity in Swiss albino mouse assessed as decrease in capsaicin-induced paw lickings at 25 mg/kg, ip administered 30 mins before capsaicin injection; format: functional; settings: route intraperitoneal; method in brief: as §3

Prostaglandin G/H synthase 1 (Homo sapiens), sequence (P23219 whole entry): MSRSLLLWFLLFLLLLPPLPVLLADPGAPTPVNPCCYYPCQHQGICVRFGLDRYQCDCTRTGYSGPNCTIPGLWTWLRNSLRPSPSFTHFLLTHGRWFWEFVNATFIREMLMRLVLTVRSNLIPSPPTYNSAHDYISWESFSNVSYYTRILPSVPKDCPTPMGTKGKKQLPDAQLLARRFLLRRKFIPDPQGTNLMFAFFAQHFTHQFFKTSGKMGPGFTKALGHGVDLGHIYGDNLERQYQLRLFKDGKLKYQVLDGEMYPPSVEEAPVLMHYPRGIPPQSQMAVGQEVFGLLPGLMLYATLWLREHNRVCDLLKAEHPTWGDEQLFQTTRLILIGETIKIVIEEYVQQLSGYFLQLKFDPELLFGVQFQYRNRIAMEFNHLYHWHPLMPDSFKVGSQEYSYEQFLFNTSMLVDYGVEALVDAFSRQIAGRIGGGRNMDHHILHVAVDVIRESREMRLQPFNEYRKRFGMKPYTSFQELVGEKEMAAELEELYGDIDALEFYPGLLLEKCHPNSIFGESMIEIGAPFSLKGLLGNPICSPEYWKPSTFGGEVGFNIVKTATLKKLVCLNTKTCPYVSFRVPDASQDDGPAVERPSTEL

With O=C1Nc2ccccc2/C1=C/c1coc2ccc(Br)cc2c1=O the inhibition [1] was 40.5%, the inhibition [2] was 20% and the inhibition (Solanum tuberosum [3]) was 77.6%. It also gave an IC50 [4] of 6.75 µM and an inhibition [5] of 30.4%.
CC(C)c1ccc2occ(/C=C3/C(=O)N(c4c(Cl)cccc4Cl)c4ccccc43)c(=O)c2c1 showed an inhibition (Solanum tuberosum [6]) of 44.8%, an inhibition [1] of 64.6% and an inhibition [2] of 47%. The IC50 [7] was 0.02 µM, the inhibition (Solanum tuberosum [3]) was 81% and the IC50 [4] was 0.65 µM. It also gave an inhibition (Solanum tuberosum [8]) of 30.1% and an inhibition [5] of 56%.
O=C1Nc2ccccc2/C1=C/c1coc2ccccc2c1=O showed an inhibition in vivo at 5 mg/kg (Mus musculus [9]) of 76%, an inhibition (Solanum tuberosum [6]) of 22.4% and an inhibition [1] of 51.6%. The inhibition [2] was 35%, the Ka [10] was 0.29 ×10⁴ /M and the inhibition (Solanum tuberosum [11]) was 74.1%. For the same compound, the inhibition (Mus musculus [12]) was “Active”, the Activity [13] was “Active” and the Ka [14] was 0.75 ×10⁴ /M. It also gave an IC50 [4] of 1.35 µM and an inhibition [5] of 43%.
With O=C1/C(=C/c2coc3ccccc3c2=O)c2ccccc2N1c1c(Cl)cccc1Cl the inhibition (Solanum tuberosum [6]) was 20%, the inhibition [1] was 80.3% and the inhibition [2] was 63%. For the same compound, the inhibition (Solanum tuberosum [3]) was 15.5%, the inhibition (Solanum tuberosum [11]) was 8.62% and the IC50 [4] was 0.0047 µM. It also gave an inhibition [5] of 75%.
With CCCCC/C=C\C/C=C\C/C=C\C/C=C\CCCC(=O)O the Ka [10] was 0.39 ×10⁴ /M and the Ka [14] was 0.18 ×10⁴ /M.
CC(=O)Oc1ccccc1C(=O)O showed a Ka [10] of 0.93 ×10⁴ /M and a Ka [14] of 0.22 ×10⁴ /M.
Compound O=C(O)Cc1ccccc1Nc1c(Cl)cccc1Cl [DICLOFENAC] has an inhibition in vivo at 25 mg/kg (Mus musculus [15]) of 68%.
For O=C1/C(=C/c2coc3ccc(Br)cc3c2=O)c2ccccc2N1c1c(Cl)cccc1Cl, the inhibition (Solanum tuberosum [6]) was 37%, the inhibition [1] was 80.3% and the inhibition [2] was 44.4%. It also gave an IC50 [7] of 10 µM, an inhibition (Solanum tuberosum [11]) of 50% and an IC50 [4] of 0.63 µM. For the same compound, the inhibition (Solanum tuberosum [8]) was 25% and the inhibition [5] was 60%.
Work on CC1=NN(c2cccc(Cl)c2)C(=O)/C1=C/c1coc2c([N+](=O)[O-])cc(F)cc2c1=O yielded an inhibition (Solanum tuberosum [6]) of 22.4%, an inhibition [1] of 27.9% and an inhibition [2] of 15%. The IC50 [7] was 7.4 µM, the inhibition (Solanum tuberosum [3]) was 46.5% and the IC50 [4] was over 10 µM. For the same compound, the inhibition (Solanum tuberosum [8]) was 8.62% and the inhibition [5] was 18%.
